# Tested on: Pseudomonas aeruginosa
# Experiment: Antibacterial activity against Pseudomonas aeruginosa MTCC 2453 after 24 hrs by well diffusion assay
# Format: functional
# Details: MTCC 2453, 24 h
row,SMILES,MIC [µg/mL]
1,O=C(O)c1cn(C2CC2)c2cc(N3CCNCC3)c(F)cc2c1=O [CIPROFLOXACIN],0.9
2,CCCCCCCCC(CCCCCCCCC(=O)OC)SCC(=O)N[C@H](C(=O)OC)[C@@H](C)CC (stereo not given in full),> 125
3,CCCCCCCCC(CCCCCCCCC(=O)OC)SCC(=O)N[C@@H](CC(C)C)C(=O)OC (stereo not given in full),> 125

# Tested on: Micrococcus luteus
# Experiment: Antibacterial activity against Micrococcus luteus MTCC 2470 after 24 hrs by well diffusion assay
# Format: functional
# Details: MTCC 2470, 24 h
row,SMILES,MIC [µg/mL]
1,O=C(O)c1cn(C2CC2)c2cc(N3CCNCC3)c(F)cc2c1=O [CIPROFLOXACIN],0.9
2,CCCCCCCCC(CCCCCCCCC(=O)OC)SCC(=O)N[C@H](C(=O)OC)[C@@H](C)CC (stereo not given in full),31.2
3,CCCCCCCCC(CCCCCCCCC(=O)OC)SCC(=O)N[C@@H](CC(C)C)C(=O)OC (stereo not given in full),> 125

# Tested on: Staphylococcus aureus
# Experiment: Antibacterial activity against Staphylococcus aureus MTCC 96 after 24 hrs by well diffusion assay
# Format: functional
# Details: MTCC 96, 24 h
row,SMILES,MIC [µg/mL]
1,O=C(O)c1cn(C2CC2)c2cc(N3CCNCC3)c(F)cc2c1=O [CIPROFLOXACIN],0.9
2,CCCCCCCCC(CCCCCCCCC(=O)OC)SCC(=O)N[C@H](C(=O)OC)[C@@H](C)CC (stereo not given in full),31.2
3,CCCCCCCCC(CCCCCCCCC(=O)OC)SCC(=O)N[C@@H](CC(C)C)C(=O)OC (stereo not given in full),> 125

# Tested on: Escherichia coli
# Experiment: Antibacterial activity against Escherichia coli MTCC 739 after 24 hrs by well diffusion assay
# Format: functional
# Details: MTCC 739, 24 h
row,SMILES,MIC [µg/mL]
1,O=C(O)c1cn(C2CC2)c2cc(N3CCNCC3)c(F)cc2c1=O [CIPROFLOXACIN],0.9
2,CCCCCCCCC(CCCCCCCCC(=O)OC)SCC(=O)N[C@H](C(=O)OC)[C@@H](C)CC (stereo not given in full),> 125
3,CCCCCCCCC(CCCCCCCCC(=O)OC)SCC(=O)N[C@@H](CC(C)C)C(=O)OC (stereo not given in full),> 125

# Tested on: HepG2
# Experiment: Cytotoxicity against human HepG2 cells by MTT assay
# Format: functional, cell-based
# Details: not given
row,SMILES,IC50 [µM]
1,CCCCCCCCC(CCCCCCCCC(=O)OC)SCC(=O)N[C@H](C(=O)OC)[C@@H](C)CC (stereo not given in full),15.3

# Tested on: Staphylococcus aureus
# Experiment: Antibiofilm activity against Staphylococcus aureus MTCC 96 after 24 hrs by crystal violet staining based method
# Format: functional, organism-based
# Details: MTCC 96, 24 h
# In short: (§1)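 Biofilm inhibition was tested on the four Gram-positive strains, using crystal violet staining.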
row,SMILES,IC50 [µM]
1,CCCCCCCCC(CCCCCCCCC(=O)OC)SCC(=O)N[C@H](C(=O)OC)[C@@H](C)CC (stereo not given in full),21.5

# Tested on: Bacillus subtilis
# Experiment: Antibacterial activity against Bacillus subtilis MTCC 121 after 24 hrs by well diffusion assay
# Format: functional
# Details: MTCC 121, 24 h
row,SMILES,MIC [µg/mL]
1,O=C(O)c1cn(C2CC2)c2cc(N3CCNCC3)c(F)cc2c1=O [CIPROFLOXACIN],0.9
2,CCCCCCCCC(CCCCCCCCC(=O)OC)SCC(=O)N[C@H](C(=O)OC)[C@@H](C)CC (stereo not given in full),> 125
3,CCCCCCCCC(CCCCCCCCC(=O)OC)SCC(=O)N[C@@H](CC(C)C)C(=O)OC (stereo not given in full),> 125

# Tested on: Bacillus subtilis
# Experiment: Antibiofilm activity against Bacillus subtilis MTCC 121 after 24 hrs by well diffusion assay by crystal violet staining based method
# Format: functional, organism-based
# Details: MTCC 121, 24 h
# In short: as §1
row,SMILES,IC50 [µM]
1,O=C(O)c1cn(C2CC2)c2cc(N3CCNCC3)c(F)cc2c1=O [CIPROFLOXACIN],0.5

# Tested on: not listed separately
# Experiment: Cytotoxicity against human SKOV3 cells by MTT assay
# Format: functional, cell-based
# Details: SK-OV-3
row,SMILES,IC50 [µM]
1,CCCCCCCCC(CCCCCCCCC(=O)OC)SCC(=O)N[C@H](C(=O)OC)[C@@H](C)CC (stereo not given in full),16.4

# Tested on: Staphylococcus aureus
# Experiment: Bactericidal activity against Staphylococcus aureus MTCC 96 after 24 hrs
# Format: functional
# Details: MTCC 96, 24 h
# In short: (§2)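 Minimum bactericidal concentration was determined on four Gram-positive strains, for the compounds active in the preliminary antibacterial screen.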
row,SMILES,MBC [µg/mL]
1,O=C(O)c1cn(C2CC2)c2cc(N3CCNCC3)c(F)cc2c1=O [CIPROFLOXACIN],1.9
2,CCCCCCCCC(CCCCCCCCC(=O)OC)SCC(=O)N[C@H](C(=O)OC)[C@@H](C)CC (stereo not given in full),31.2

# Tested on: Raoultella planticola
# Experiment: Antibacterial activity against Klebsiella planticola MTCC 530 after 24 hrs by well diffusion assay
# Format: functional
# Details: MTCC 530, 24 h
row,SMILES,MIC [µg/mL]
1,O=C(O)c1cn(C2CC2)c2cc(N3CCNCC3)c(F)cc2c1=O [CIPROFLOXACIN],0.9
2,CCCCCCCCC(CCCCCCCCC(=O)OC)SCC(=O)N[C@H](C(=O)OC)[C@@H](C)CC (stereo not given in full),> 125
3,CCCCCCCCC(CCCCCCCCC(=O)OC)SCC(=O)N[C@@H](CC(C)C)C(=O)OC (stereo not given in full),> 125

# Tested on: Staphylococcus aureus
# Experiment: Bactericidal activity against Staphylococcus aureus MLS-16 MTCC 2940 after 24 hrs
# Format: functional
# Details: MLS-16 MTCC 2940, 24 h
# In short: as §2
row,SMILES,MBC [µg/mL]
1,O=C(O)c1cn(C2CC2)c2cc(N3CCNCC3)c(F)cc2c1=O [CIPROFLOXACIN],1.9

# Tested on: Candida albicans
# Experiment: Antifungal activity against Candida albicans MTCC 3017 after 24 hrs by well diffusion assay
# Format: functional
# Details: MTCC 3017, 24 h
# In short: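 Well diffusion screen against Candida and related fungal strains. Read-out is MIC in µg/mL, with miconazole as the reference drug.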
row,SMILES,MIC [µg/mL]
1,O=C(O)c1cn(C2CC2)c2cc(N3CCNCC3)c(F)cc2c1=O [CIPROFLOXACIN],> 125
2,CCCCCCCCC(CCCCCCCCC(=O)OC)SCC(=O)N[C@H](C(=O)OC)[C@@H](C)CC (stereo not given in full),> 125
3,CCCCCCCCC(CCCCCCCCC(=O)OC)SCC(=O)N[C@@H](CC(C)C)C(=O)OC (stereo not given in full),> 125

# Tested on: Micrococcus luteus
# Experiment: Antibiofilm activity against Micrococcus luteus MTCC 2470 after 24 hrs by crystal violet staining based method
# Format: functional, organism-based
# Details: MTCC 2470, 24 h
# In short: as §1
row,SMILES,IC50 [µM]
1,O=C(O)c1cn(C2CC2)c2cc(N3CCNCC3)c(F)cc2c1=O [CIPROFLOXACIN],0.5
2,CCCCCCCCC(CCCCCCCCC(=O)OC)SCC(=O)N[C@H](C(=O)OC)[C@@H](C)CC (stereo not given in full),16.8

# Tested on: Micrococcus luteus
# Experiment: Bactericidal activity against Micrococcus luteus MTCC 2470 after 24 hrs
# Format: functional
# Details: MTCC 2470, 24 h
# In short: as §2
row,SMILES,MBC [µg/mL]
1,O=C(O)c1cn(C2CC2)c2cc(N3CCNCC3)c(F)cc2c1=O [CIPROFLOXACIN],0.9
2,CCCCCCCCC(CCCCCCCCC(=O)OC)SCC(=O)N[C@H](C(=O)OC)[C@@H](C)CC (stereo not given in full),31.2

# Tested on: Staphylococcus aureus
# Experiment: Antibacterial activity against Staphylococcus aureus MLS-16 MTCC 2940 after 24 hrs by well diffusion assay
# Format: functional
# Details: MLS-16 MTCC 2940, 24 h
row,SMILES,MIC [µg/mL]
1,O=C(O)c1cn(C2CC2)c2cc(N3CCNCC3)c(F)cc2c1=O [CIPROFLOXACIN],0.9
2,CCCCCCCCC(CCCCCCCCC(=O)OC)SCC(=O)N[C@H](C(=O)OC)[C@@H](C)CC (stereo not given in full),> 125
3,CCCCCCCCC(CCCCCCCCC(=O)OC)SCC(=O)N[C@@H](CC(C)C)C(=O)OC (stereo not given in full),> 125

# Tested on: MDA-MB-231
# Experiment: Cytotoxicity against human MDA-MB-231 cells by MTT assay
# Format: functional, cell-based
# Details: not given
row,SMILES,IC50 [µM]
1,CCCCCCCCC(CCCCCCCCC(=O)OC)SCC(=O)N[C@H](C(=O)OC)[C@@H](C)CC (stereo not given in full),22.4
2,CCCCCCCCC(CCCCCCCCC(=O)OC)SCC(=O)N[C@@H](CC(C)C)C(=O)OC (stereo not given in full),152

# Tested on: not listed separately
# Experiment: Cytotoxicity against human DU145 cells by MTT assay
# Format: functional, cell-based
# Details: DU-145
row,SMILES,IC50 [µM]
1,CCCCCCCCC(CCCCCCCCC(=O)OC)SCC(=O)N[C@H](C(=O)OC)[C@@H](C)CC (stereo not given in full),19
2,CCCCCCCCC(CCCCCCCCC(=O)OC)SCC(=O)N[C@@H](CC(C)C)C(=O)OC (stereo not given in full),215

# Tested on: Bacillus subtilis
# Experiment: Bactericidal activity against Bacillus subtilis MTCC 121 after 24 hrs by well diffusion assay
# Format: functional
# Details: MTCC 121, 24 h
# In short: as §2
row,SMILES,MBC [µg/mL]
1,O=C(O)c1cn(C2CC2)c2cc(N3CCNCC3)c(F)cc2c1=O [CIPROFLOXACIN],1.9
